Laboratory results reported in ChEMBL document CHEMBL1142175, “Activities of antimicrobial peptides and synergy with enrofloxacin against Mycoplasma pulmonis” (2007).
Values after ≈ are worked out from the molar mass of the structure shown. Active and inactive are the calls of the source. The rule behind the calls is not given here. Starred links: 1 amine or outer side, 2 acyl side, 3 side chain; linkers in the order of their positions; H or OH if unused. Positions of bridges follow the written chain, without caps; N, C: chain ends. Non-standard residues stand in square brackets, D forms with d. Residues, ends and D or L forms follow the SMILES beside them. X1 = CC(C)CCCCCCCCC[C@H](CC(=O)[*:1])O[*:2]; Orn = NCCC[C@H](N)C(=O)O

Key:
[1] = tested on: Mycoplasma pulmonis; assay: Antibacterial activity against 10^6 CFU/ml Mycoplasma pulmonis MpUR1.1 after 48 hrs; assay type: functional; conditions: Mycoplasmopsis pulmonis
In short: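 Mycoplasmas seeded at 10^6 CFU/ml in Hayflick medium with 5% horse serum, with twofold serial drug dilutions (0.4 to 100 µM). Growth was followed by phenol red colour change. MIC was the lowest concentration giving complete growth inhibition at 48 h. Triplicate.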

[2] = tested on: Mycoplasma pulmonis; assay: Antibacterial activity against 10^6 CFU/ml Mycoplasma pulmonis MpUR1.1 assessed as viable cell count after 2 hrs; assay type: functional; conditions: Mycoplasmopsis pulmonis
In short: (§1)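 For bactericidal testing, cells were exposed to peptides for 2 h or enrofloxacin for 24 h, then plated on solid medium at 37°C under anaerobic conditions. Colonies were read after 4 to 5 days. MBC was the lowest concentration killing 99.9% of cells. Triplicate.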

[3] = tested on: Mycoplasma pulmonis; assay: Ratio of MBC to MIC for Mycoplasma pulmonis MpUR1.1; assay type: functional, Mycoplasmopsis pulmonis
In short: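 MIC came from broth microdilution at 10^6 CFU/ml in Hayflick medium with 5% horse serum. Twofold dilutions ran from 0.4 to 100 µM, with phenol red read-out at 48 h. MBC came from plating after exposure (peptides 2 h, enrofloxacin 24 h) on solid medium at 37°C under anaerobic conditions. MBC was the concentration killing 99.9% of cells, with colonies read at 4 to 5 days.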

[4] = tested on: Mycoplasma pulmonis; assay: Antibacterial activity against 10^6 CFU/ml log-phase Mycoplasma pulmonis MpUR1.1 assessed as viable cell count at 0.4 uM after 1 hr relative to control; assay type: functional, Mycoplasmopsis pulmonis
In short: (§2)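 Time-kill on log-phase cells, about 10^6 CFU/ml in Hayflick broth, exposed to a single drug concentration at 37°C. Aliquots were taken at 1, 2 or 24 h, serially diluted and plated for viable counts. Counts were expressed as percent of the untreated culture. Values are the mean of two independent experiments.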

[5] = tested on: Mycoplasma pulmonis; assay: Antibacterial activity against 10^6 CFU/ml growth-phase Mycoplasma pulmonis MpUR1.1 assessed as viable cell count after 2 hrs relative to control; assay type: functional; conditions: Mycoplasmopsis pulmonis; in short: as §2
[6] = tested on: Mycoplasma pulmonis; assay: Antibacterial activity against 10^6 CFU/ml log-phase Mycoplasma pulmonis MpUR1.1 assessed as viable cell count at 0.4 uM after 24 hrs relative to control; assay type: functional, Mycoplasmopsis pulmonis; in short: as §2
[7] = tested on: Mycoplasma pulmonis; assay: Antibacterial activity against 10^6 CFU/ml log-phase Mycoplasma pulmonis MpUR1.1 assessed as viable cell count at 6.25 uM after 1 hr relative to control; assay type: functional, Mycoplasmopsis pulmonis; in short: as §2
[8] = tested on: Mycoplasma pulmonis; assay: Antibacterial activity against 10^6 CFU/ml log-phase Mycoplasma pulmonis MpUR1.1 assessed as viable cell count at 6.25 uM after 24 hrs relative to control; assay type: functional, Mycoplasmopsis pulmonis; in short: as §2
[9] = tested on: Mycoplasma pulmonis; assay: Antibacterial activity against 10^6 CFU/ml Mycoplasma pulmonis MpUR1.1 assessed as viable cell count after 24 hrs; assay type: functional; conditions: Mycoplasmopsis pulmonis; in short: as §1
[10] = tested on: Mycoplasma pulmonis; assay: Antibacterial activity against 10^6 CFU/ml log-phase Mycoplasma pulmonis MpUR1.1 assessed as viable cell count at 3.12 uM after 1 hr relative to control; assay type: functional, Mycoplasmopsis pulmonis; in short: as §2
[11] = tested on: Mycoplasma pulmonis; assay: Antibacterial activity against 10^6 CFU/ml log-phase Mycoplasma pulmonis MpUR1.1 assessed as viable cell count at 3.12 uM after 24 hrs relative to control; assay type: functional, Mycoplasmopsis pulmonis; in short: as §2
[12] = tested on: Mycoplasma pulmonis; assay: Antibacterial activity against 10^6 CFU/ml log-phase Mycoplasma pulmonis MpUR1.1 assessed as viable cell count at 25 uM after 1 hr relative to control; assay type: functional, Mycoplasmopsis pulmonis; in short: as §2
[13] = tested on: Mycoplasma pulmonis; assay: Antibacterial activity against 10^6 CFU/ml log-phase Mycoplasma pulmonis MpUR1.1 assessed as viable cell count at 25 uM after 24 hrs relative to control; assay type: functional, Mycoplasmopsis pulmonis; in short: as §2

MIC [1]	Compound	MBC [2]	Ratio [3]	Activity [4]	Activity [5]	Activity [6]	Activity [7]	Activity [8]	MBC [9]	Activity [10]	Activity [11]	Activity [12]	Activity [13]
0.14 µg/mL (≈ 0.39 µM)	CCN1CCN(c2cc3c(cc2F)c(=O)c(C(=O)O)cn3C2CC2)CC1 [ENROFLOXACIN]		2	89%	Active	0.22%			0.29 µg/mL (≈ 0.807 µM)				
3.6 µg/mL (≈ 3.15 µM)	CC(C)C[C@@H]1NC(=O)[C@H](CCCN)NC(=O)[C@H](C(C)C)NC(=O)[C@@H]2CCCN2C(=O)[C@@H](Cc2ccccc2)NC(=O)[C@H](CC(C)C)NC(=O)[C@H](CCCN)NC(=O)[C@H](C(C)C)NC(=O)[C@@H]2CCCN2C(=O)[C@@H](Cc2ccccc2)NC1=O [GRAMICIDIN S] (cyclo(L[dF]PV[Orn]L[dF]PV[Orn]))	7.1 µg/mL (≈ 6.22 µM)	2		Active					98%	0.16%		

The next lines start with the compound.

Compound	MIC [1]	MBC [2]	Ratio [3]	Activity [4]	Activity [5]	Activity [6]	Activity [7]	Activity [8]	MBC [9]	Activity [10]	Activity [11]	Activity [12]	Activity [13]
CCCCCC[C@H]1OC(=O)CNC(=O)[C@H]([C@H](C)O)NC(=O)[C@H](CO)NC(=O)[C@H]([C@H](C)CC)NC(=O)[C@H](CC(C)C)N(C)C(=O)[C@@H]1C	0.26 µg/mL (≈ 0.396 µM)	8.2 µg/mL (≈ 12.5 µM)	31	68%	Active	0.05%							
CC(=O)NC(C)(C)C(=O)N1CCC[C@H]1C(=O)NC(C)(C)C(=O)N[C@@H](C)C(=O)NC(C)(C)C(=O)N[C@@H](C)C(=O)N[C@@H](CCC(N)=O)C(=O)NC(C)(C)C(=O)N[C@H](C(=O)NC(C)(C)C(=O)NCC(=O)N[C@@H](CC(C)C)C(=O)NC(C)(C)C(=O)N1CCC[C@H]1C(=O)N[C@H](C(=O)NC(C)(C)C(=O)NC(C)(C)C(=O)N[C@@H](CCC(=O)O)C(=O)N[C@@H](CCC(N)=O)C(=O)N[C@H](CO)Cc1ccccc1)C(C)C)C(C)C [ALAMETHICIN]	12.3 µg/mL (≈ 6.26 µM)	49.1 µg/mL (≈ 25 µM)	2		Active		31%	0%					
CC(C)CCCCCCCCC[C@@H]1CC(=O)N[C@@H](CCC(=O)O)C(=O)N[C@@H](CC(C)C)C(=O)N[C@H](CC(C)C)C(=O)N[C@@H](C(C)C)C(=O)N[C@@H](CC(=O)O)C(=O)N[C@H](CC(C)C)C(=O)N[C@@H](CC(C)C)C(=O)O1 [SURFACTIN] (EL[dL]VD[dL]L; linker N-C via X1)	25.9 µg/mL (≈ 25 µM)	104 µg/mL (≈ 100 µM)	2		Active							43%	0.08%
